# From PubChem
# Rows were chosen to be rich in hits. Some 1.9% of all compounds tested hit in one or more screens of this group.
# FN deposition inh = fibronectin deposition inhibition. AH1F fibroblasts, Alexa488-fibronectin deposition fluorescence, overnight. inhibition, % at 12.6 µM. actives 0.086% (n = 350,000). AID 743247;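 active = mean inhibition across replicates of 30% or more, regardless of how many single replicates reach that level; inconclusive = mean under 30% yet at least half of replicates reach 30%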;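 note: positive control wells lacked labelled fibronectin entirely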
#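 Material – AH1F fibroblast monolayer, labelled fibronectin deposition · Reagent – labelled fibronectin 24 nM · Timing – 1 h adhesion, overnight exposure · Measured by – fluorescence at 485 nm excitation, 525 nm emission · Read-out – inhibition of fibronectin deposition signal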
# PGC1a acetyl inh = lowers PGC1a acetylation signal in U2OS cells. inhibition, % at 15.6 µM. actives 0.17% (n = 350,000). AlphaScreen anti-acetyl-lysine; with virally co-expressed GCN5 acetyltransferase. AID 651687;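 active = every replicate shows inhibition of at least 40%; inconclusive = mean inhibition at least 40% but some replicate below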;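 note: 0% = neutral control wells and 100% = positive control wells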
# XiGFP reactiv = activators of X-chromosome reactivation in mouse fibroblasts | XiGFP mouse fibroblasts, % GFP-positive cells imaging, 3 d; cells co-treated with 5-aza-dC sensitizer; scaled so ellipticine positive control = 100% | activation, % at 7.58 µM | actives 0.055% (n = 360,000) | AID 743238;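 active = mean normalized replicate activation at least 10% and every replicate at or above 10%; inconclusive = only one of the two criteria met; inactive = mean below 10% and not all replicates reach 10%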;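 note: 0% = median of on-plate neutral control wells and 100% = ellipticine 6 µM median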
#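 assay system = SV40-immortalized XiGFP fibroblast cells, line 68-5-11 | buffer or medium = DMEM plus 5-aza-dC sensitizer | doses = single-point pinned compound dosing | times = 3-day compound exposure, then 15 min fixation at room temperature | benchmarks = positive control ellipticine, 6 µM final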
# Cneo AK release = Cryptococcus neoformans lysis via adenylate kinase release; actives 0.2% (n = 360,000); lysis activity, % at 15 µM; C. neoformans lysis, adenylate kinase release luminescence, 4 h; normalised: neutral wells 0, clomiphene wells 100;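 active = mean lysis activity across replicates of at least 80%, whatever share of replicates individually reach that level; inactive = mean lysis activity below 80%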
#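 Material: C. neoformans cells | Amount: Yeast cell density of 5 × 10^6 cells/mL | Medium: Fresh YPD growth medium | Dosing: Single dose | Times: Static 4 h at 37 °C with compound, 1 h detection | Detection: AK luminescence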
# CFTR F508del cor = CFTR F508del correction in bronchial cells; CFBE cells, YFP halide quenching; stimulated with forskolin plus potentiator P3; % fluorescence drop versus neutral controls; activity (quench increase), % at 7.58 µM; actives 0.36% (n = 350,000);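 active = mean added fluorescence quench of at least 8% versus neutral control, with both replicates also reaching 8%; inconclusive = only one of the mean or replicate conditions met; inactive = mean below 8% and not both replicates reaching 8%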;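 note: cells transiently co-express mutant CFTR-F508del with the halide-sensitive YFP; corrector assay measuring rescue of mutant channel to the surface after 24 h compound exposure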
# DENV2 CPE = protects cells from dengue virus 2 cytopathic effect. DENV2-infected cells, cytopathic effect rescue, plate reader. CPE inhibition, % at 9.99 µM. actives 1.7% (n = 350,000). AID 651640; in the data active = CPE inhibition above about 20%, passing the limit was not always enough; inconclusive = no clear call, values can overlap the other calls; tested in BHK-21 cells;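 note: 0% = median of neutral control wells and 100% = median of positive control wells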
# The depositor's hits bear a star; ? = inconclusive; . = not tested or not shown; ! = not confirmed by another sample.
SMILES,FN deposition inh,PGC1a acetyl inh,XiGFP reactiv,Cneo AK release,CFTR F508del cor,DENV2 CPE
CCNC(=O)C[C@H]1C=C[C@H](NC(=O)NC2CCCCC2)[C@H](CO)O1,2,3,2,2,0,-3
Cc1cccc(-c2ncc(CN3CCN(C4CCCC4)C(CCO)C3)cn2)c1 (configuration not stated),.,3,0,.,.,5
Nc1ncnc2c1ncn2C1O[C@H](CO)[C@@H](O)[C@@H]1O (some centres not stated),-2,0,0,0,3,13
C[C@H](CO)N1C[C@H](C)[C@@H](CN(C)S(=O)(=O)c2ccccc2)Oc2c(NC(=O)Nc3cccc4ccccc34)cccc2C1=O,.,-16,0,103*,4,168*
O=C(Nc1cc(F)ccc1F)N1CC(=O)N2[C@H](CO)[C@H](c3ccc(-c4cccnc4)cc3)[C@@H]2C1,.,3,0,.,0,30*
CCCCS(=O)(=O)/C=C\C=C/S(=O)(=O)CCCC,.,97*,.,.,.,.
C[C@@H]1CCCCO[C@@H](CN(C)S(=O)(=O)c2cccs2)[C@H](C)CN([C@H](C)CO)C(=O)c2cc(NC(=O)CCC(F)(F)F)ccc2O1,.,-6,0,1,-1,?
COc1ccc(C#Cc2ccc3c(c2)[C@H]2[C@H](CCN2C(=O)c2ccncc2)[C@H](CO)N3)cc1,8,2,0,-10,-3,-4
CCOc1ccc2[nH]c3c(NCCN(CC)CC)ncnc3c2c1,4,-3,0,-1,1,-1
C[C@@H]1CC(=O)[C@H]2CC(CO)=CCC[C@@H]2[C@@]1(C)CC/C(=C/CO)CO,.,-8,.,-9,.,.
CC(C)CNC(=O)C1(C)CCCN1C(=O)c1ccncc1 (configuration not stated),-1,9,0,1,0,-2
CC(=O)N(C1=C(Cl)C(=O)c2ccccc2C1=O)C1CCCCC1,80*,31,4,8,-6,-3
COc1cccc(C#Cc2ccc([C@H]3[C@@H](CO)N4C(=O)CN(C(=O)Cc5ccccc5)C[C@H]34)cc2)c1,.,-12,0,.,6,3
Fc1ccccc1/C=N/NC(=S)Nc1ccc(Cl)cc1Cl,22,.,0,-2,12*,11
O=C(C[C@@H]1CC[C@H]2[C@@H](COC[C@@H](O)CN2S(=O)(=O)c2ccccc2)O1)NCc1ccc(-c2ccccc2)cc1,-2,-1,0,-1,-4,2
C[C@H](CO)N1C[C@H](C)[C@H](CN(C)C(=O)Nc2ccccc2F)Oc2ncc(C#CCN(C)C)cc2C1=O,.,3,1,.,0,72*
CO[C@@H]1CN(C)C(=O)c2ccc(NC(=O)Nc3cccc(F)c3)cc2OC[C@H](C)N(C(=O)Nc2c(C)noc2C)C[C@@H]1C,-5,4,0,-3,-1,-1
O=C(c1cccnc1)N1C[C@@H]2[C@H](c3ccccc31)[C@@H](CO)N2C(=O)C1CCCCC1,-2,0,0,3,2,52*
Cc1ccc(S(=O)(=O)Oc2ccccc2)cc1,-5,0,0,.,0,1
Cc1no[n+]([O-])c1COc1cccc(/C=N/Nc2nncn2N)c1,3,50*,0,.,-4,1
CCOC(=O)[C@@H]1[C@@H]2C=C[C@]3(O2)[C@H](C(=O)NCc2ccccc2)N(CCCCCCO)C(=O)[C@@H]13,.,11,.,51,10*,1
CC(=O)C1=C(C)N(Cc2ccc(Cl)cc2)C(=S)NC1c1ccc(Cl)cc1 (configuration not stated),8,.,0,.,-1,55*
Cc1ccc(S(=O)(=O)Nc2ccc3c(c2)C(=O)N([C@@H](C)CO)C[C@@H](C)[C@@H](CN(C)CC2CC2)OCCCC[C@@H](C)O3)cc1,-16,-10,0,8,4,63*!
COc1cccc(C#Cc2cnc3c(c2)C(=O)N([C@@H](C)CO)C[C@@H](C)[C@@H](CN(C)C(=O)C2CCC2)O3)c1,.,-18,-1,2,5,25*
CCCn1c(=S)[nH]c2cc(Cl)ccc21,4,3,0,151*,-3,7
SMILES,FN deposition inh,PGC1a acetyl inh,XiGFP reactiv,Cneo AK release,CFTR F508del cor,DENV2 CPE
O=C(C[C@H]1C[C@@H]2c3cc(NC(=O)Nc4ccccc4F)ccc3O[C@@H]2[C@H](CO)O1)NCCc1ccccc1,.,-2,0,22,0,-3
O=C(C[C@H]1C=C[C@H](NC(=O)c2cccc(F)c2)[C@@H](CO)O1)NCc1ccccc1,-10,-3,0,56,-3,?
CN(C)CC(=O)N[C@H]1C[C@@H]2O[C@H](CO)CC[C@@H]2O[C@@H]1CCc1ccc(C#Cc2ccccc2)cc1,.,-22,.,.,-6,-6
COc1cccc(-c2ncc3ccccc3c2COC(=O)c2cccs2)c1,-8,16,1,0,-1,?
O=C(C[C@H]1CC[C@@H](NS(=O)(=O)c2cccc(F)c2)[C@H](CO)O1)N1CCCCC1,-4,-1,0,-2,0,25*
O=C(C[C@H]1C=C[C@H](NS(=O)(=O)c2ccccc2)[C@H](CO)O1)N1CCC(Cc2ccccc2)CC1,.,-8,0,.,1,96*
C[C@@H](NC(=O)[C@@H]1[C@@H](CO)[C@@H]2Cn3c(cccc3=O)[C@@H]2N1CC1CCCCC1)c1ccccc1,.,-6,0,.,0,-14
S=C(NCCCc1ccccc1)Nc1ccc(Cl)cc1,3,.,0,.,.,.
CN1CCN(C(=O)C2=C[C@H](c3ccc(C(F)(F)F)cc3)C[C@H](OCc3ccc(CO)cc3)O2)CC1,4,0,0,2,0,47*!
CC1CCCCN1CCCNC(=O)c1ccc2nc(N3CCCCC3)sc2c1 (configuration not stated),3,-8,1,0,5,25*
C[C@@H]1CN([C@H](C)CO)C(=O)c2cc(NC(=O)Nc3ccc(C(F)(F)F)cc3)ccc2O[C@@H](C)CCCCO[C@H]1CN(C)Cc1ccc2c(c1)OCO2,-4,-18,0,5,1,-33
Nc1c(C(=O)c2ccccc2)oc2ccccc12,2,28,.,-4,.,.
CCOc1ccccc1NC(=O)c1c(NC(=O)CCC(=O)O)sc2c1CCCCC2,33*,-15,0,.,5,1
Cc1ccc(S(=O)(=O)N(C)C[C@@H]2Oc3ccc(NC(=O)Nc4ccc5c(c4)OCO5)cc3CC(=O)N([C@@H](C)CO)C[C@H]2C)cc1,.,-13,1,-4,-4,2
CC1CCN(C(=O)c2ccc(S(=O)(=O)N3CCCC3)cc2)CC1,0,5,0,-2,9.3*,-10
CC[C@]12c3[nH]c4cc(CCC(=O)N(C)C)ccc4c3CCN1C(=O)[C@@H](CC(=O)NCCc1ccccn1)C[C@@H]2C(=O)N1CCN(C(=O)c2ccco2)CC1,.,1,0,0,3,35*
CC(=O)N1[C@@H]2c3ccc(-c4ccccc4)c(=O)n3C[C@@H]2[C@@H](CO)[C@@H]1C(=O)N1CCCCC1,.,.,0,-2,.,8
COCC(=O)N1[C@@H](CO)[C@@H](c2ccccc2)C12CN(C(=O)c1cccc(F)c1)C2,.,10,0,.,2,29*
